From ChEMBL document CHEMBL4190321, “Novel 4/3-((4-oxo-5-(2-oxoindolin-3-ylidene)thiazolidin-2-ylidene)amino) benzenesulfonamides: Synthesis, carbonic anhydrase inhibitory activity, anticancer activity and molecular modelling studies” (Eur J Med Chem, 2017)

Tests used:
MCF7 [1] = assay: Antiproliferative activity against human MCF7 cells by MTT assay
Carbonic anhydrase 9 = Carbonic anhydrase 9 (Homo sapiens, UniProt Q16790); assay: Inhibition of human transmembrane carbonic anhydrase 9 by stopped-flow CO2 hydrase assay
Caco-2 = assay: Antiproliferative activity against human Caco2 cells by MTT assay
MCF7 [2] = assay: Induction of apoptosis in human MCF7 cells assessed as decrease in Bcl-2 expression at IC50 by ELISA relative to control; type: functional; set-up: scale not given: the % may be the effect or the level left
Method in brief: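 MCF-7 cells were treated alongside a 1% DMSO control. Bcl-2 protein was measured with a colorimetric ELISA kit and reported in ng/ml. Data are mean ± SD of three separate experiments, and significance versus control was set at P < 0.05.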

Carbonic anhydrase 2 = Carbonic anhydrase 2 (Homo sapiens, UniProt P00918); assay: Inhibition of human cytosolic carbonic anhydrase 2 by stopped-flow CO2 hydrase assay
Carbonic anhydrase 1 = Carbonic anhydrase 1 (Homo sapiens, UniProt P00915); assay: Inhibition of human cytosolic carbonic anhydrase 1 by stopped-flow CO2 hydrase assay
Carbonic anhydrase 4 = Carbonic anhydrase 4 (Homo sapiens, UniProt P22748); assay: Inhibition of human transmembrane carbonic anhydrase 4 by stopped-flow CO2 hydrase assay
Sequence of Carbonic anhydrase 4 (P22748 whole entry): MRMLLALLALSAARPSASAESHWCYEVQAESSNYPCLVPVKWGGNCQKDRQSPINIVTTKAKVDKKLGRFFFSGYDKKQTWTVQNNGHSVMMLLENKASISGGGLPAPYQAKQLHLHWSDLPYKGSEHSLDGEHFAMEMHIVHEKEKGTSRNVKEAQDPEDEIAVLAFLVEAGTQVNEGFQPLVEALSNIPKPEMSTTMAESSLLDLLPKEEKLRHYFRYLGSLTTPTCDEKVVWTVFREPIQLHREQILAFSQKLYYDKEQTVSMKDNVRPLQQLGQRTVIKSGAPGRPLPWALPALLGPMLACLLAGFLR

Sequence of Carbonic anhydrase 1 (P00915 whole entry): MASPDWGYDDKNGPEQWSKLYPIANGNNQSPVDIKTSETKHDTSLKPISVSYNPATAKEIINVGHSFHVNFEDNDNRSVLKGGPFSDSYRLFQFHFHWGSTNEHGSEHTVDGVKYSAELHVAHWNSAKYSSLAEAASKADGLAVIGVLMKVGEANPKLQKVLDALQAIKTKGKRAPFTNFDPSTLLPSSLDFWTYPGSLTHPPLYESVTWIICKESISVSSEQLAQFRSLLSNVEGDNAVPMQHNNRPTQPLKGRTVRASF

`Cc1cc(C)c2c(c1)/C(=C1/S/C(=N/c3ccc(S(N)(=O)=O)cc3)NC1=O)C(=O)N2` was tested. Which IC50 (MCF7 [1]) did it give?
Its IC50 is greater than 200 µM.

What about the Ki (Carbonic anhydrase 9) of the same molecule?
Its Ki is 0.1 µM.

And the IC50 (Caco-2)?
The IC50 was 146 µM.

Which results are given for `NS(=O)(=O)c1cccc(/N=C2\NC(=O)/C(=C3/C(=O)N(Cc4ccccc4)c4ccccc43)S2)c1`?
IC50 (MCF7 [1]): > 200 µM; Ki (Carbonic anhydrase 9): 0.17 µM; IC50 (Caco-2): 103 µM

Which IC50 (MCF7 [1]) does the source give for `NS(=O)(=O)c1ccc(/N=C2\NC(=O)/C(=C3/C(=O)N(Cc4ccccc4)c4ccc(Br)cc43)S2)cc1` here?
The IC50 was greater than 200 µM.

What about the Ki (Carbonic anhydrase 9) of the same molecule?
The Ki was 0.321 µM.

What about the IC50 (Caco-2) of the same molecule?
Its IC50 is 57.8 µM.

Which results are given for `Cc1ccc2c(c1)/C(=C1/S/C(=N/c3ccc(S(N)(=O)=O)cc3)NC1=O)C(=O)N2`?
IC50 (MCF7 [1]): > 200 µM; Ki (Carbonic anhydrase 9): 0.0721 µM; IC50 (Caco-2): 174 µM

For `NS(=O)(=O)c1ccc(/N=C2\NC(=O)/C(=C3/C(=O)N(Cc4ccccc4)c4ccc(Cl)cc43)S2)cc1`, which IC50 (MCF7 [1]) is on record?
The IC50 was 124 µM.

And the Ki (Carbonic anhydrase 9)?
Its Ki is 0.0906 µM.

And the IC50 (Caco-2)?
The IC50 was 13.7 µM.

Which Activity (MCF7 [2]) does the source give for `NS(=O)(=O)c1ccc(/N=C2\NC(=O)/C(=C3/C(=O)Nc4ccc(Cl)cc43)S2)cc1` here?
The Activity was 45%.

What about the IC50 (MCF7 [1]) of the same molecule?
Its IC50 is 3.96 µM.

And the Ki (Carbonic anhydrase 9)?
The Ki was 0.0624 µM.

And the IC50 (Caco-2)?
The IC50 was 20.3 µM.

Which IC50 (MCF7 [1]) does the source give for `NS(=O)(=O)c1ccc(/N=C2\NC(=O)/C(=C3/C(=O)Nc4ccc([N+](=O)[O-])cc43)S2)cc1` here?
Its IC50 is greater than 200 µM.

What about the Ki (Carbonic anhydrase 9) of the same molecule?
Its Ki is 0.0341 µM.

What about the IC50 (Caco-2) of the same molecule?
The IC50 was 13.8 µM.

For `CN1C(=O)/C(=C2\S/C(=N/c3ccc(S(N)(=O)=O)cc3)NC2=O)c2ccccc21`, which IC50 (MCF7 [1]) is on record?
The IC50 was 51.9 µM.

And the Ki (Carbonic anhydrase 9)?
Its Ki is 0.146 µM.

And the IC50 (Caco-2)?
The IC50 was 163 µM.

How did the IC50 (MCF7 [1]) turn out when `COc1ccc2c(c1)/C(=C1/S/C(=N/c3cccc(S(N)(=O)=O)c3)NC1=O)C(=O)N2` was run?
The IC50 was greater than 200 µM.

What about the Ki (Carbonic anhydrase 9) of the same molecule?
The Ki was 0.0247 µM.

And the IC50 (Caco-2)?
The IC50 was 8.39 µM.

`CN1C(=O)/C(=C2\S/C(=N/c3ccc(S(N)(=O)=O)cc3)NC2=O)c2cc(Cl)ccc21` was tested. Which IC50 (MCF7 [1]) did it give?
Its IC50 is greater than 200 µM.

And the Ki (Carbonic anhydrase 9)?
The Ki was 0.123 µM.

What about the IC50 (Caco-2) of the same molecule?
The IC50 was 42.3 µM.

How did the Ki (Carbonic anhydrase 9) turn out when `NS(=O)(=O)c1ccc(NC2=NC(=O)CS2)cc1` was run?
The Ki was 0.0045 µM.

What does the source list for `CN1C(=O)/C(=C2\S/C(=N/c3ccc(S(N)(=O)=O)cc3)NC2=O)c2cc(Br)ccc21`?
IC50 (MCF7 [1]): 196 µM; Ki (Carbonic anhydrase 9): 0.0389 µM; IC50 (Caco-2): 13.2 µM

For `NS(=O)(=O)c1ccc(/N=C2\NC(=O)/C(=C3/C(=O)Nc4ccccc43)S2)cc1`, which Ki (Carbonic anhydrase 2) is on record?
The Ki was 0.023 µM.

What about the IC50 (MCF7 [1]) of the same molecule?
Its IC50 is greater than 200 µM.

What about the Ki (Carbonic anhydrase 9) of the same molecule?
The Ki was 0.047 µM.

And the IC50 (Caco-2)?
The IC50 was greater than 200 µM.

And the Ki (Carbonic anhydrase 1)?
The Ki was 0.631 µM.

What about the Ki (Carbonic anhydrase 4) of the same molecule?
Its Ki is greater than 10 µM.

`COc1ccc2c(c1)/C(=C1/S/C(=N/c3ccc(S(N)(=O)=O)cc3)NC1=O)C(=O)N2` was tested. Which IC50 (MCF7 [1]) did it give?
Its IC50 is 125 µM.

What about the Ki (Carbonic anhydrase 9) of the same molecule?
Its Ki is 0.0231 µM.

And the IC50 (Caco-2)?
The IC50 was 98.3 µM.

What about the Ki (Carbonic anhydrase 4) of the same molecule?
Its Ki is greater than 10 µM.

Which results are given for `NS(=O)(=O)c1cccc(/N=C2\NC(=O)/C(=C3/C(=O)Nc4ccccc43)S2)c1`?
IC50 (MCF7 [1]): > 200 µM; Ki (Carbonic anhydrase 9): 0.0161 µM; IC50 (Caco-2): 12.1 µM

`NS(=O)(=O)c1ccc(/N=C2\NC(=O)/C(=C3/C(=O)Nc4ccc(F)cc43)S2)cc1` was tested. Which IC50 (MCF7 [1]) did it give?
The IC50 was 20.5 µM.

And the Ki (Carbonic anhydrase 9)?
The Ki was 0.0266 µM.

And the IC50 (Caco-2)?
The IC50 was 59.9 µM.

With `COc1cccc2c1C(=O)c1c(O)c3c(c(O)c1C2=O)C[C@@](O)(C(=O)CO)C[C@@H]3O[C@H]1C[C@H](N)[C@H](O)[C@H](C)O1` [DOXORUBICIN] as the molecule, how does the IC50 (Caco-2) read?
Its IC50 is 3.83 µM.

Which IC50 (MCF7 [1]) does the source give for `NS(=O)(=O)c1cccc(/N=C2\NC(=O)/C(=C3/C(=O)Nc4ccc(Br)cc43)S2)c1` here?
Its IC50 is greater than 200 µM.

And the Ki (Carbonic anhydrase 9)?
The Ki was 0.0159 µM.

What about the IC50 (Caco-2) of the same molecule?
Its IC50 is 10.8 µM.

Which results are given for `NS(=O)(=O)c1ccc(/N=C2\NC(=O)/C(=C3/C(=O)Nc4ccc(Br)cc43)S2)cc1`?
IC50 (MCF7 [1]): 11.3 µM; Ki (Carbonic anhydrase 9): 0.0666 µM; IC50 (Caco-2): 42.3 µM

`NS(=O)(=O)c1cccc(/N=C2\NC(=O)/C(=C3/C(=O)Nc4ccc(Cl)cc43)S2)c1` was tested. Which IC50 (MCF7 [1]) did it give?
Its IC50 is greater than 200 µM.

What about the Ki (Carbonic anhydrase 9) of the same molecule?
The Ki was 0.062 µM.

And the IC50 (Caco-2)?
Its IC50 is 5.87 µM.

Which results are given for `NS(=O)(=O)c1ccc(/N=C2\NC(=O)/C(=C3/C(=O)N(Cc4ccccc4)c4ccccc43)S2)cc1`?
IC50 (MCF7 [1]): > 200 µM; Ki (Carbonic anhydrase 9): 0.117 µM; IC50 (Caco-2): > 200 µM

For `NS(=O)(=O)c1cccc(/N=C2\NC(=O)CS2)c1`, which Ki (Carbonic anhydrase 9) is on record?
The Ki was 0.0177 µM.

`NS(=O)(=O)c1cccc(/N=C2\NC(=O)/C(=C3/C(=O)Nc4ccc([N+](=O)[O-])cc43)S2)c1` was tested. Which IC50 (MCF7 [1]) did it give?
Its IC50 is greater than 200 µM.

What about the Ki (Carbonic anhydrase 9) of the same molecule?
The Ki was 0.048 µM.

And the IC50 (Caco-2)?
The IC50 was 20.6 µM.
